Results taken from ChEMBL document CHEMBL5532647, “Design, synthesis, ADME and biological evaluation of benzylpiperidine and benzylpiperazine derivatives as novel reversible monoacylglycerol lipase (MAGL) inhibitors” (Eur J Med Chem, 2024).
pIC50: −log10 of the molar value. The source made the active and inactive calls. The rule behind the calls is not given here.

Key:
[1] = target: T1, Monoglyceride lipase (Homo sapiens) (UniProt Q99685); test: Reversible inhibition of human recombinant MAGL using 4-nitrophenylacetate as substrate preincubated with compound for 60 mins followed by substrate addition and measured after 30 mins by microplate reader analysis; details: time 90.0 min
T1 sequence (whole entry): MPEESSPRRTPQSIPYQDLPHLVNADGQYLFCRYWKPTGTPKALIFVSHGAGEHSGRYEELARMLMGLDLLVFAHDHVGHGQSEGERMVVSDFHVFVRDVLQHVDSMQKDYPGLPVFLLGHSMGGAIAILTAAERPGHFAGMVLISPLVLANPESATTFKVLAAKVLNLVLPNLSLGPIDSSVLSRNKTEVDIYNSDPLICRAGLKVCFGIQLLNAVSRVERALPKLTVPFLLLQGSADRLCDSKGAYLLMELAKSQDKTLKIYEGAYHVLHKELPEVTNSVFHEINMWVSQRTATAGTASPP
How it was run: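 Human recombinant MAGL (11 ng/well) in Tris pH 7.2 buffer with EDTA and BSA, preincubated with compound for 0, 30 or 60 min at room temperature. Reaction then started with 4-NPA 500 μM (solution added). Absorbance at 405 nm after 30 min. IC50 from triplicates of two independent experiments.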

[2] = target: T2, Fatty-acid amide hydrolase 1 (Homo sapiens) (UniProt O00519); test: Inhibition of FAAH in human U-937 cells at 10 uM preincubated with compound for 15 mins followed by 2-OG addition and measured after 15 mins by scintillation liquid counter analysis; assay type: cell-based; details: time 30.0 min
T2 sequence (whole entry): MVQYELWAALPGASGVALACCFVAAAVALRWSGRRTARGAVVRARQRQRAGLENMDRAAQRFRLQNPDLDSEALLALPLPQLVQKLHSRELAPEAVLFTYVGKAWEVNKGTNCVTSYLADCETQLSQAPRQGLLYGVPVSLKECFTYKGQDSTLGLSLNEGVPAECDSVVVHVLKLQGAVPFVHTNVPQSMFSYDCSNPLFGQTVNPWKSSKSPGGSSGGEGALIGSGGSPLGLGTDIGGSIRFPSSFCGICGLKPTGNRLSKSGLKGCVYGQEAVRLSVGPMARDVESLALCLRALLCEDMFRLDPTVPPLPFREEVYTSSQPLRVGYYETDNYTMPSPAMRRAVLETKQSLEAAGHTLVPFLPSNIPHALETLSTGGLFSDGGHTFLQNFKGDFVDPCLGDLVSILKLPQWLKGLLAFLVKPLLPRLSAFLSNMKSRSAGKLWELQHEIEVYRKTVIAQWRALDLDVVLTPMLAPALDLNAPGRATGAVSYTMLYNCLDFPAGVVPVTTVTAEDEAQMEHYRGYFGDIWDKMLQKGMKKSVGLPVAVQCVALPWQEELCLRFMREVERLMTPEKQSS

[3] = target: T3, Monoglyceride lipase (Homo sapiens, UniProt Q99685); test: Reversible inhibition of MAGL in human U-937 cells using 2-oleoylglycerol as substrate preincubated with compound for 30 mins followed by substrate addition and measured after 5 mins; assay type: cell-based
T3 sequence (Q99685 whole entry): T1 sequence (whole entry)
How it was run: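 Intact U937 cells co-incubated with compound for 30 min. Then 10 μM 2-oleoylglycerol plus 1.0 nM [3H]2-OG tracer added for a further 5 min at 37 °C. JZL-184 (1 μM) served as full-inhibition control. Two independent experiments in triplicate. IC50 given as mean (95% CI).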

[4] = target: T4, Monoglyceride lipase (Mus musculus) (UniProt O35678); test: Reversible inhibition of mouse brain MAGL at 10 uM incubated with compound for 25 mins by TAMRA-FP probe based SDS-PAGE analysis; assay type: tissue-based
T4 sequence (whole entry): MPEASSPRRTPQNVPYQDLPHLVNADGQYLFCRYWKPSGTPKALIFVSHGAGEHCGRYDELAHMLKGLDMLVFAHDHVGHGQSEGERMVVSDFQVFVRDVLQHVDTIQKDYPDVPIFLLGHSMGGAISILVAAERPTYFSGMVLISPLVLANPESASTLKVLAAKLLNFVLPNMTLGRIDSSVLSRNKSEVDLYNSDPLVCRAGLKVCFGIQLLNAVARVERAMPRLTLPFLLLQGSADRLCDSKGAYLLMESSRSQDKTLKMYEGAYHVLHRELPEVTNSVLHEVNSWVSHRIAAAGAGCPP
How it was run: (§1)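 Mouse brain membranes (2 mg/mL final, in PBS) preincubated 25 min at 25 °C with test compound (10 μM final) or DMSO vehicle. Controls: JZL-184, URB597 4 μM, WWL70 10 μM, THL, MAFP 5 μM. TAMRA-FP 125 nM final added for 5 min at 25 °C. Reaction stopped with Laemmli buffer, 3 min at 25 °C then 10 min at 90 °C. Separation by 10% SDS-PAGE, fluorescence scanning, three independent experiments.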

[5] = target: T5, Fatty-acid amide hydrolase 1 (Mus musculus) (UniProt O08914); test: Inhibition of mouse brain FAAH at 10 uM incubated with compound for 25 mins by TAMRA-FP probe based SDS-PAGE analysis; assay type: tissue-based; how it was run: as §1
T5 sequence (whole entry): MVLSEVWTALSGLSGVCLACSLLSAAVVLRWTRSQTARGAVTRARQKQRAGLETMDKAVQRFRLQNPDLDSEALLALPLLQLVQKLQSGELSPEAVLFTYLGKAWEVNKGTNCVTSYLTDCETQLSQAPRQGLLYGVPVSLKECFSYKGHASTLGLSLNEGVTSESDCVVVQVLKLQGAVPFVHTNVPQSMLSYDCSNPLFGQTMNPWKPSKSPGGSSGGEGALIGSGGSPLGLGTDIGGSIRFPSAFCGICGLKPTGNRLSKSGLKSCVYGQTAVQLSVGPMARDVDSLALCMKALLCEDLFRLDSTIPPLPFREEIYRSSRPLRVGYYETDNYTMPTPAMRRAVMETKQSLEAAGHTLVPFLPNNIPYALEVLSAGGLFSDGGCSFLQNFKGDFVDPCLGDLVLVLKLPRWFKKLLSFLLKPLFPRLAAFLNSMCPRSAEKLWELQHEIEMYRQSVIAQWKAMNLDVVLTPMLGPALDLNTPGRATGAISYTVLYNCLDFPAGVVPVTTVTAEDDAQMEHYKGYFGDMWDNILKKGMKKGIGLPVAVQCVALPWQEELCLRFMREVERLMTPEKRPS

[6] = target: T6, Lysophosphatidylserine lipase ABHD12 (Mus musculus) (UniProt Q99LR1); test: Inhibition of mouse brain ABHD12 at 10 uM incubated with compound for 25 mins by TAMRA-FP probe based SDS-PAGE analysis; assay type: tissue-based; how it was run: as §1
T6 sequence (whole entry): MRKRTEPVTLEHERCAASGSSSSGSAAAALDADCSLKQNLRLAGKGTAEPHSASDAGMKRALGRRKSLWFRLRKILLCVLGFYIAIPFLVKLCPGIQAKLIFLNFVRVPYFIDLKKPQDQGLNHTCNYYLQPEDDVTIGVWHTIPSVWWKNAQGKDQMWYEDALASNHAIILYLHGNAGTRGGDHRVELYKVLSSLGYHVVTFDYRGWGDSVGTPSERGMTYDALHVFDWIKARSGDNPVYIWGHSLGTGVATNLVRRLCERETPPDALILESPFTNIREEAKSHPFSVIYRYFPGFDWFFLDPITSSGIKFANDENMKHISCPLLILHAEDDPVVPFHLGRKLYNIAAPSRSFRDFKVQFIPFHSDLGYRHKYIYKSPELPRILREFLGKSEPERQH

| SMILES | inhibition [1] | inhibition [2] | pIC50 [3] | inhibition [4] | inhibition [5] | inhibition [6] |
| --- | --- | --- | --- | --- | --- | --- |
| O=C(c1cccc(O)c1)N1CCC(Cc2ccc(F)c(Sc3cc(C(F)(F)F)ccn3)c2)CC1 | Active | inactive | 6.71 | Active | inactive | inactive |
| O=C(c1cccc(O)c1)N1CCC(Cc2cccc(Sc3cc(C(F)(F)F)ccn3)c2)CC1 | Active | inactive | 6.71 | Active | inactive | inactive |
| O=C(c1cc(O)ccc1F)N1CCN(Cc2cccc(Sc3cc(C(F)(F)F)ccn3)c2)CC1 | Active | inactive | 6.31 | Active | inactive | inactive |
| O=C(c1cc(O)ccc1F)N1CCC(Cc2cccc(Sc3cc(C(F)(F)F)ccn3)c2)CC1 | Active | inactive | 6.70 | Active | inactive | inactive |
